# NF-kB neuron act – raises NF-kB expression in human neuronal cells; NF-kB reporter expression; stronger effect = higher value; fold change at 12.5 µM; hit rate 1.6% among 190,000; in the data active = fold change above about 3.3
# FLuc inhib CS – Photinus pyralis luciferase inhibition counter-screen. inhibition, % at 10 µM. AID 1006. P08659. hit rate 1.5% among 200,000. ATPLite firefly luciferase biochemical luminescence, 10 min;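 active = inhibition above about 50% when tested at 10 µM, limit read from the data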
# Target sequence (P08659 whole entry, looked up): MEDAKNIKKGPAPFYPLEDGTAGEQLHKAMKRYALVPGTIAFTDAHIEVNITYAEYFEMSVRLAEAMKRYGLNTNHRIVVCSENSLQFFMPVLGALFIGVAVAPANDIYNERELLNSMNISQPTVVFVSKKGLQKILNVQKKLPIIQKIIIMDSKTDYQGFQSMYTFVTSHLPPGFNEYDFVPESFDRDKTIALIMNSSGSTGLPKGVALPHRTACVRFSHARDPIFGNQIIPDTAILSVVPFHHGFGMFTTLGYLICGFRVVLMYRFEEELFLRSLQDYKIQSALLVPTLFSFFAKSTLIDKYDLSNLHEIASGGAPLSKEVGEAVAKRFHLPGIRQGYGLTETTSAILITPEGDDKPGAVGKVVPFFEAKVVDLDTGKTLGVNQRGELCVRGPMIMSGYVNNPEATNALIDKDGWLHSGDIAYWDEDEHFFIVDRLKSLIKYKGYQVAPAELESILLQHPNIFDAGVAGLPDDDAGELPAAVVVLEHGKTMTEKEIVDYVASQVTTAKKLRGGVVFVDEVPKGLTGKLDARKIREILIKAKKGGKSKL
# STAT1 activator – STAT1 signaling activation | NIH 3T3 STAT1-luciferase reporter, IFN-gamma, luminescence; 100% = IFN-gamma alone, no compound | activation (% of control), % at 5.5 µM | hit rate 2.6% among 200,000;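 active = activation above the screen-wide mean activation plus 3 SD, cut at about 130% in these data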;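 also: raw ratio to IFN-gamma control signal so 100% means no change and 0% no light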
# FLuc act counter – affects firefly luciferase, flagging false hits in luciferase stimulation screens. 200,000 tested, under 10 active. ATPlite luciferase biochemical, luminescence, 10 min; 0 = ATP-free wells, 1 = DMSO control. activation factor at 10 µM. P08659;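 active = luciferase activation factor, scaled between plate controls, of at least 2 with compound at 10 µM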
#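 test system = cell-free luciferase reagent | medium = PBS as buffer for the ATP substrate | dosing = test compounds dosed from 2 mM stocks in 100% DMSO | incubation = 10 min at ambient temperature | detection = luminescence measurement of luciferase light output | benchmarks = low control with PBS replacing ATP, high control enzyme plus ATP without compound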
# APP 5'UTR act – APP 5'UTR luciferase reporter activation; SH-SY5Y APP 5'UTR luciferase reporter, luminescence; zero percent = DMSO vehicle wells; activation, % at 2 µM; hit rate 1% among 190,000; AID 1276;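 active = activation above a set limit, based on mean plus 3 SD of controls, cut at about 140% in these data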
# * hit, by the source's call. Most compounds without a hit are left out; they make up all but 4.3% or so of the library.
SMILES,NF-kB neuron act,FLuc inhib CS,STAT1 activator,FLuc act counter,APP 5'UTR act
Nc1cccc(CCc2nc3cc4ccccc4cc3[nH]2)c1,4.21*,8.0,131.3*,0.9,-17.4
CC(C)Oc1cccc(C(=O)C2CCCN(C(=O)CCn3cnnn3)C2)c1 (stereo unspecified),1.09,-1.5,103.6,1,5.0
O=S(=O)(Cc1nc2ccccc2s1)c1ccccc1,2.18,4.5,138.1*,1,73.2
O=S(=O)(c1ccccc1)n1cc(-c2ccccn2)c(N2CCOCC2)n1,1.05,-4.6,104.3,1,213.4*
O=C1NC2(CCCCC2)C(=O)N1Cc1cccc(C(F)(F)F)c1,0.96,-5.3,92.5,1.1,-11.6
COc1ccc(/C=C2\SC(=O)N(CCNC(=O)CCS(=O)(=O)c3ccc(C)cc3)C2=O)cc1,2.82,22.9,130.6*,0.8,53.4
Cn1cnnc1SCC(=O)Nc1nc(-c2ccccc2)cs1,1.17,1.2,108.7,1,1.1
CN(C(=O)c1cccs1)c1ccc(OCC(=O)N2CCC(C(N)=O)CC2)cc1,1.06,6.7,92.0,0.9,-19.8
COc1ccccc1N1CCN(c2ccc(-c3ccccc3)nn2)CC1,6.59*,90.1*,111.7,0.1,-89.6
COc1ccc(C(=O)Nc2nc(C)c(C)s2)cc1OC,1.95,11.8,139.0*,0.9,104.0
CC(=O)Nc1nc(C2COc3ccccc3O2)cs1 (stereo unspecified),4.96*,12.6,144.9*,0.9,168.0*
CCc1cccc(NC(=O)CS(=O)Cc2nc(-c3ccc(C)cc3)oc2C)c1 (stereo unspecified),1.02,-5.7,93.4,1.1,1.4
CC(=O)c1sc(Nc2nc3ccc(F)cc3s2)nc1C,2.67,27.9,135.4*,0.7,44.1
CC(=O)Nc1cc(C(=O)OCC(=O)c2ccc(C)cc2)ccc1C,3.9*,45.7,143.4*,0.5,16.8
Nc1nnc(SCC(=O)c2ccc3ccccc3c2)s1,3.72*,17.0,118.7,0.8,21.4
COc1ccccc1CNC(=O)C(NC(=O)c1ccccc1)C(C)C (stereo unspecified),1.1,-6.2,82.0,1.1,-0.6
COc1cccc(/C=N/NC(=O)c2nc(-c3ccccc3)cc(-c3ccccc3)n2)c1O,0.31,0.2,105.4,1,-26.6
CC(C)COc1ccc(C(=O)Nc2ccccc2[N+](=O)[O-])cc1,2.75,21.2,132.8*,0.8,82.8
O=C(O)c1cc(N/N=C/C(Cl)=C/c2ccccc2)ccc1Cl,0.96,34.9,45.1,0.7,119.5
CCOC(=O)Cn1c(-c2ccccc2)nc2ccccc2c1=O,1.17,-3.4,129.1*,1,20.2
Cn1nnnc1SCc1csc(Nc2ccccc2)n1,1.85,1.2,108.2,1,53.7
CCNC(=S)N/N=C/c1cc(C)ccc1C,1.19,-1.1,95.0,1,-10.8
Cc1nn(-c2nc3ccccc3[nH]2)c(=O)c2ccccc12,0.29,97.2*,9.0,0,-74.1
C=C(C)CNC(=S)N1CCNC(=O)C1CC(=O)OC (stereo unspecified),0.96,-7.7,89.5,1.1,6.8
C(=N\Nc1nc2ccccc2[nH]1)/c1ccccc1,1.01,34.3,124.4,0.7,127.8
SMILES,NF-kB neuron act,FLuc inhib CS,STAT1 activator,FLuc act counter,APP 5'UTR act
O=C(Oc1oc(-c2ccco2)nc1C=Nc1ccccc1)c1ccco1,1.94,-4.0,98.0,1,-2.3
COc1cccc(/C=C/C(=O)Nc2ccccc2N2CCOCC2)c1,1.08,43.9,107.5,0.6,9.4
N#Cc1c(/N=C/c2ccc(Br)s2)sc2c1CCC2,1.22,18.2,121.5,0.8,25.0
COc1ccc(CCNC(=O)Cn2c(=O)n(-c3ccc(C)c(F)c3)c(=O)c3sccc32)cc1OC,0.77,-1.2,50.9,1,-2.0
CCCCN(C(=O)CSc1nnc(Nc2ccc(C)c(C)c2)s1)c1c(N)n(Cc2ccccc2)c(=O)[nH]c1=O,0.75,63.0*,99.1,0.4,9.6
C=CCNC(=S)N/N=C/c1ccc(C)cc1C,1.34,62.9*,98.9,0.4,27.4
O=[N+]([O-])c1ccc(-c2cc(-c3ccc(Cl)cc3)n[nH]2)cc1,1.7,-3.7,137.8*,1,9.4
CN(C)CCn1nnc2c(=O)oc3ccccc3c21,1.32,-9.9,100.6,1.1,4.8
CCCc1ccc(-c2cc(C(=O)N/N=C/c3ccc([N+](=O)[O-])o3)c3ccccc3n2)cc1,2.8,93.5*,78.0,0.1,62.2

# Assay outcomes: PubChem, several laboratories
